# Laboratory results reported in ChEMBL document CHEMBL1141391 (J Med Chem, 2007).
# What was measured:
# A2780 = assay: Cytotoxicity against A2780 cell line; type: cell-based; conditions: Homo sapiens
# PC-3 = assay: Cytotoxicity against PC3 cell line by MTT assay; type: cell-based; conditions: Homo sapiens
# Tubulin (Homo sapiens) = Tubulin (Homo sapiens) (UniProt P68371+Q9H4B7+P0DPH7+P68366+Q13509+Q71U36+P04350+Q3ZCM7+P07437+P68363+Q9BQE3+Q6PEY2+Q13885+Q9BVA1+Q9BUF5); assay: Induction of GTP-tubulin polymerization; type: protein-complex assay
# Summary of the method: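 ED50 for induction of tubulin assembly, read by light scattering at 350 nm or by fluorescence in a 96-well format. GTP-tubulin was used unless otherwise stated. Some samples were run with GDP-tubulin and normalized to the GTP-tubulin scale. Some values are single determinations.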
ED50 (Tubulin (Homo sapiens)) [nM],Structure (SMILES),IC50 (A2780) [nM],IC50 (PC-3) [nM]
930,CC(=O)O[C@H]1C(=O)[C@@]2(C)[C@@H]3[C@H](OC(=O)c4ccccc4)[C@]4(O)C[C@H](OC(=O)[C@H](O)[C@@H](NC(=O)c5ccccc5)c5ccccc5OC/C=C/CCCCC(=O)O[C@]35CO[C@@H]5C[C@@H]2O)C(C)=C1C4(C)C,1840,500
490,CC(=O)O[C@H]1C(=O)[C@@]2(C)[C@@H]3[C@H](OC(=O)c4ccccc4)[C@]4(O)C[C@H](OC(=O)[C@H](O)[C@@H](NC(=O)OC(C)(C)C)c5ccccc5/C=C/CC(=O)O[C@]35CO[C@@H]5C[C@@H]2O)C(C)=C1C4(C)C,1.4,3.2
2700,C=CCCOc1ccccc1[C@H](NC(=O)c1ccccc1)[C@@H](O)C(=O)O[C@H]1C[C@@]2(O)[C@@H](OC(=O)c3ccccc3)[C@@H]3[C@]4(OC(=O)C=C)CO[C@@H]4C[C@H](O)[C@@]3(C)C(=O)[C@H](OC(C)=O)C(=C1C)C2(C)C,19800,> 13200
1400,C=CC(=O)O[C@@]12CO[C@@H]1C[C@H](O)[C@@]1(C)C(=O)[C@H](OC(C)=O)C3=C(C)[C@@H](OC(=O)[C@H](O)[C@@H](NC(=O)c4ccccc4)c4ccccc4C=C)C[C@@](O)([C@@H](OC(=O)c4ccccc4)[C@H]21)C3(C)C,1600,275
3400,CC(=O)O[C@H]1C(=O)[C@@]2(C)[C@@H]3[C@H](OC(=O)c4ccccc4)[C@]4(O)C[C@H](OC(=O)[C@H](O)[C@@H](NC(=O)c5ccccc5)c5cccc(c5)OCCCCCC(=O)O[C@]35CO[C@@H]5C[C@@H]2O)C(C)=C1C4(C)C,3600,1000
900,CC(=O)O[C@H]1C(=O)[C@@]2(C)[C@@H]3[C@H](OC(=O)c4ccccc4)[C@]4(O)C[C@H](OC(=O)[C@H](O)[C@@H](NC(=O)c5ccccc5)c5ccccc5OC/C=C/CCC(=O)O[C@]35CO[C@@H]5C[C@@H]2O)C(C)=C1C4(C)C,830,55
350,COc1cccc(C(=O)O[C@H]2[C@@H]3[C@]45CO[C@@H]4C[C@H](O)[C@@]3(C)C(=O)[C@H](OC(C)=O)C3=C(C)[C@H](C[C@]2(O)C3(C)C)OC(=O)[C@H](O)[C@@H](NC(=O)OC(C)(C)C)c2ccccc2/C=C/CC(=O)O5)c1,> 6,11
1400,CC(=O)O[C@H]1C(=O)[C@@]2(C)[C@@H]3[C@H](OC(=O)c4ccccc4)[C@]4(O)C[C@H](OC(=O)[C@H](O)[C@@H](NC(=O)c5ccccc5)c5cccc(c5)CCCCC(=O)O[C@]35CO[C@@H]5C[C@@H]2O)C(C)=C1C4(C)C,8800,570
1400,C=CCc1ccccc1[C@H](NC(=O)c1ccccc1)[C@@H](O)C(=O)O[C@H]1C[C@@]2(O)[C@@H](OC(=O)c3ccccc3)[C@@H]3[C@]4(OC(=O)C=C)CO[C@@H]4C[C@H](O)[C@@]3(C)C(=O)[C@H](OC(C)=O)C(=C1C)C2(C)C,1300,550
570,COc1cccc(C(=O)O[C@H]2[C@@H]3[C@]45CO[C@@H]4C[C@H](O)[C@@]3(C)C(=O)[C@H](OC(C)=O)C3=C(C)[C@H](C[C@]2(O)C3(C)C)OC(=O)[C@H](O)[C@@H](NC(=O)c2ccccc2)c2ccccc2/C=C/CC(=O)O5)c1,23.7,6
220,COc1cccc(C(=O)O[C@H]2[C@@H]3[C@]45CO[C@@H]4C[C@H](O)[C@@]3(C)C(=O)[C@H](OC(C)=O)C3=C(C)[C@H](C[C@]2(O)C3(C)C)OC(=O)[C@H](O)[C@@H](NC(=O)OC(C)(C)C)c2ccccc2CCCC(=O)O5)c1,0.49,1.3
530,CC(=O)O[C@H]1C(=O)[C@@]2(C)[C@@H]3[C@H](OC(=O)c4ccccc4)[C@]4(O)C[C@H](OC(=O)[C@H](O)[C@@H](NC(=O)c5ccccc5)c5ccccc5OC/C=C/CCCC(=O)O[C@]35CO[C@@H]5C[C@@H]2O)C(C)=C1C4(C)C,440,90
,COc1cccc(C(=O)O[C@H]2[C@@H]3[C@]45CO[C@@H]4C[C@H](O)[C@@]3(C)C(=O)[C@H](OC(C)=O)C3=C(C)[C@H](C[C@]2(O)C3(C)C)OC(=O)[C@H](O)[C@@H](NC(=O)c2ccccc2)c2ccccc2CCCC(=O)O5)c1,23.1,
330,CC(=O)O[C@H]1C(=O)[C@@]2(C)[C@@H]3[C@H](OC(=O)c4ccccc4)[C@]4(O)C[C@H](OC(=O)[C@H](O)[C@@H](NC(=O)c5ccccc5)c5ccccc5/C=C/CC(=O)O[C@]35CO[C@@H]5C[C@@H]2O)C(C)=C1C4(C)C,0.5,3.1
850,CC(=O)O[C@H]1C(=O)[C@@]2(C)[C@@H]3[C@H](OC(=O)c4ccccc4)[C@]4(O)C[C@H](OC(=O)[C@H](O)[C@@H](NC(=O)c5ccccc5)c5ccccc5OCCCCCCC(=O)O[C@]35CO[C@@H]5C[C@@H]2O)C(C)=C1C4(C)C,2000,390
1200,C=CCOc1ccccc1[C@H](NC(=O)c1ccccc1)[C@@H](O)C(=O)O[C@H]1C[C@@]2(O)[C@@H](OC(=O)c3ccccc3)[C@@H]3[C@]4(OC(=O)C=C)CO[C@@H]4C[C@H](O)[C@@]3(C)C(=O)[C@H](OC(C)=O)C(=C1C)C2(C)C,17800,2800
230,CC(=O)O[C@H]1C(=O)[C@@]2(C)[C@@H]3[C@H](OC(=O)c4ccccc4)[C@]4(O)C[C@H](OC(=O)[C@H](O)[C@@H](NC(=O)c5ccccc5)c5ccccc5OCCCCC(=O)O[C@]35CO[C@@H]5C[C@@H]2O)C(C)=C1C4(C)C,28,13
1400,CC(=O)O[C@H]1C(=O)[C@@]2(C)[C@@H]3[C@H](OC(=O)c4ccccc4)[C@]4(O)C[C@H](OC(=O)[C@H](O)[C@@H](NC(=O)c5ccccc5)c5cccc(c5)OCCCC(=O)O[C@]35CO[C@@H]5C[C@@H]2O)C(C)=C1C4(C)C,700,53
220,COc1cccc(C(=O)O[C@H]2[C@@H]3[C@]45CO[C@@H]4C[C@H](O)[C@@]3(C)C(=O)[C@H](OC(C)=O)C3=C(C)[C@H](C[C@]2(O)C3(C)C)OC(=O)[C@H](O)[C@@H](NC(=O)c2ccccc2)c2ccccc2C/C=C/C(=O)O5)c1,17.7,8.2
760,CC(=O)O[C@H]1C(=O)[C@@]2(C)[C@@H]3[C@H](OC(=O)c4ccccc4)[C@]4(O)C[C@H](OC(=O)[C@H](O)[C@@H](NC(=O)c5ccccc5)c5ccccc5OCCCCCC(=O)O[C@]35CO[C@@H]5C[C@@H]2O)C(C)=C1C4(C)C,980,51
1800,C=CCCC(=O)O[C@@]12CO[C@@H]1C[C@H](O)[C@@]1(C)C(=O)[C@H](OC(C)=O)C3=C(C)[C@@H](OC(=O)[C@H](O)[C@@H](NC(=O)c4ccccc4)c4cccc(OCC=C)c4)C[C@@](O)([C@@H](OC(=O)c4ccccc4)[C@H]21)C3(C)C,2520,2600
1000,C=CC(=O)O[C@@]12CO[C@@H]1C[C@H](O)[C@@]1(C)C(=O)[C@H](OC(C)=O)C3=C(C)[C@@H](OC(=O)[C@H](O)[C@@H](NC(=O)c4ccccc4)c4cccc(C=C)c4)C[C@@](O)([C@@H](OC(=O)c4ccccc4)[C@H]21)C3(C)C,1700,320
